High-throughput results (PubChem)
SUMO1 PPI mod: alters human SUMO1 binding to SIM partners; P63165; hit rate 0.33% among 360,000; inhibition, % at 20 µM; SUMO1 binding to a labelled peptide, TR-FRET, 1 h; in the data active = inhibition above about 37%
Scp1 inh: Scp-1 (human) phosphatase inhibition. Q9GZU7. Recombinant Scp1, phosphopeptide, malachite green phosphate absorbance. inhibition, % at 20 µM. hit rate 0.88% among 340,000. AID 493091;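 active = inhibition above about 50% at 20 µM, limit read from the data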;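 also: plate controls were DMSO wells with enzyme for no effect and wells lacking enzyme for full effect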
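Incubation: 45 min enzyme reaction at room temperature / System: truncated SCP-1 phosphatase (76-261aa) / Reagent: Phospho 17-mer peptide substrate / Buffer or medium: Acidic Tris acetate buffer with magnesium and detergent / Signal: absorbance at 630 nm / Doses: one concentration, 20 µM, with 1.0% DMSO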
LMPTP inh: blocks human LMPTP phosphatase; inhibition, % at 20 µM; P24666; hit rate 0.22% among 360,000; recombinant LMPTP-A, OMFP fluorogenic substrate, fluorescence intensity;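 active = compounds that cut the enzyme signal by at least half of the control window in the single-dose screen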;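 also: plate controls were DMSO wells with enzyme plus substrate for no effect and substrate without enzyme for full effect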
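Assay system: LMPTP-A enzyme. Input: 0.625 nM LMPTP-A final. Probe or stimulus: 400 µM OMFP. Compound dosing: single 20 µM dose. Schedule: 50 min dark incubation at room temperature. Detection: fluorescence intensity of OMFP turnover product. Read-out: percent inhibition versus substrate-only and uninhibited controls. Benchmarks: no-enzyme low control, uninhibited high control.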
STEP inh: inhibitors of human striatal-enriched phosphatase STEP | P54829 | recombinant STEP, OMFP fluorogenic substrate, fluorescence | inhibition, % at 20 µM | hit rate 0.25% among 360,000 | AID 588621;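 active = inhibition at 20 µM, scaled per plate between control wells, above about 37%, limit read from the data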;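 also: 0% = DMSO with enzyme and substrate and 100% = substrate only without enzyme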
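Test system: STEP tyrosine phosphatase / Reagent: OMFP at 25 µM / Doses: 20 µM, 1% DMSO / Read-out: percent inhibition scaled to no-enzyme and uninhibited-enzyme controls, plate-pattern corrected / Detection: FITC-channel fluorescence of OMFP product / Medium: Bis-Tris buffer pH 6.0, 2.5 mM DTT, 0.005% Tween 20 / Schedule: 20 min at room temperature, dark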
DNMT1 block: blocks human DNA methyltransferase DNMT1; P26358; inhibition (reported as % activation of signal), % at 10 µM; AID 588458; hit rate 0.83% among 360,000; DNMT1 molecular beacon, Hinp1I cleavage, fluorescence; in the data active = inhibition above about 50%
Target sequence (P26358 504-1616 limits assumed): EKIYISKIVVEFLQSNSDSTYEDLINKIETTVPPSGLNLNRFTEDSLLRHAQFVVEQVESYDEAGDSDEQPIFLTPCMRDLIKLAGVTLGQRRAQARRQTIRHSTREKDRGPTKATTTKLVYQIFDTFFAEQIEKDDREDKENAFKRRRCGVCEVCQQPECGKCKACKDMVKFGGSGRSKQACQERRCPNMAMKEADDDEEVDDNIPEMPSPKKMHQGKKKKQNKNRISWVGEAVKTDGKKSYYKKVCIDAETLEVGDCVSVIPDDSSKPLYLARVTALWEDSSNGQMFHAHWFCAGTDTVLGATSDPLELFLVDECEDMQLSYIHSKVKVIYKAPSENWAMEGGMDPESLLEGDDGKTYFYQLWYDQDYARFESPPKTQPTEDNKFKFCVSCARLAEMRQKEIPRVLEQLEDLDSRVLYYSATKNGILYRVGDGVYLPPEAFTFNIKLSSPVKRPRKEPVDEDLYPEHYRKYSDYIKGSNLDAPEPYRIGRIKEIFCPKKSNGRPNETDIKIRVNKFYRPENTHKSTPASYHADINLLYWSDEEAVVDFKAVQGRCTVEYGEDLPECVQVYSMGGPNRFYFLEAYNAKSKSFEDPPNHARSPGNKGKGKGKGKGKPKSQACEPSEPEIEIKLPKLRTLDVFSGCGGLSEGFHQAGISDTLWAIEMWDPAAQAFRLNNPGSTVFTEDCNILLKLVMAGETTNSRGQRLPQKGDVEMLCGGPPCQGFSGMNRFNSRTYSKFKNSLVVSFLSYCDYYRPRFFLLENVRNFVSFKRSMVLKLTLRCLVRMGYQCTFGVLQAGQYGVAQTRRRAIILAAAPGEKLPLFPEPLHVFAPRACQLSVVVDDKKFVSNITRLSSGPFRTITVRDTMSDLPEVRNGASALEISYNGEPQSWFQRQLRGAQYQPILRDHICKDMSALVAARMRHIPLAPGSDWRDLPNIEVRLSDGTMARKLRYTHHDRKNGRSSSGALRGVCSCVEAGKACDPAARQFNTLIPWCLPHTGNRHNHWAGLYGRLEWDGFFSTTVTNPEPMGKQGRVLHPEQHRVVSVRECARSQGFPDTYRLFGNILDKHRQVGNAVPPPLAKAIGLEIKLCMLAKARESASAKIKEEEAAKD
* marks the source's active call; other numbers are inactive results; · = not tested or not shown; ! = repeats disagree. Hits are enriched below; roughly 1.7% of the tested compounds scored in any of these assays.

SMILES	SUMO1 PPI mod	Scp1 inh	LMPTP inh	STEP inh	DNMT1 block
CCC(C)C(=O)OCC1(c2ccc(C)cc2OC(=O)C(C)C)CO1 (stereo unspecified)	3	53*	-1	0	12
O=C(O)c1ccc(N/N=C/c2ccc(OC(=O)c3cccc(Cl)c3)cc2)cc1	61*	40	10	1	7
Oc1ccc(N=C/C=C/c2cccc(Br)c2)cc1-c1nc2ccccc2s1	1	3	23	11	52*
Nc1nc(N)c(Cc2ccc(Cl)cc2Cl)c(N)n1	-2	-7	64*	2	2
C#CCOCCOCCOCCNc1nc(N2CCN(C(=O)CCCCCCCCCCNC(=O)[C@H](CCCCN)n3cc(C[C@@H](C)CC)nn3)CC2)nc(N2CCN(C(=O)CCCCCCCCCCNC(=O)[C@@H]([C@H](C)O)n3cc(C)nn3)CC2)n1	70*	38	7	8	-148
N#Cc1c(SCC(=O)Nc2ccccc2C(F)(F)F)sc2c(O)cc(=O)[nH]c12	2	23	1	6	5
COCCN1C(=NCCCOC(C)C)N[C@@H](c2ccccc2)C(C(=O)OC)=C1C	2	55*	-2	-2	3
COc1ccc(OC)c(NC(=O)COc2ccc3c(c2)CCC3)c1	9	-8	4	-1	-3
COc1ccc(S(=O)(=O)NCCN2CCOCC2)c2ccccc12	-1	-6	-1	1	-2
COc1ccc(CNS(=O)(=O)CCNC(=O)c2cccc(OC)c2)cc1	-4	-6	0	2	2
C#CCOCCOCCOCCNc1nc(N2CCOCC2)nc(N2CCN(C(=O)CCCCCCCCCCNC(=O)[C@H]([C@@H](C)CC)n3cc(CCCCN=C(N)N)nn3)CC2)n1	-40	12	2	1	9
COc1cccc(C(=O)Nc2cccc(NC(=O)c3ccccc3Cl)c2)c1	0	-6	0	0	-1
CC(C)CCNC(=O)c1cc(-c2ccco2)nc2ccccc12	-7	-4	0	0	-4
C(=C\c1nc(N2CCCCCC2)c2ccccc2n1)/c1ccccc1	-1	2	56*	3	-6
N=c1c2c3c(sc2nc2n1CCCCC2)CCCCC3	4	-2	0	42*	4
COC(=O)c1ccccc1NC(=O)CSc1nc(NC(=O)c2ccccc2)c2c(C)c(C)oc2n1	67*	-4	2	1	-8
O=C(CN1C(=O)CCSc2ccc(S(=O)(=O)N3CCOCC3)cc21)Nc1cccc(F)c1	26	44	5	29	7
CCOC(=O)C1CCN(S(=O)(=O)c2ccc3c(c2)CC(=O)N3C)CC1	-1	69*	-1	0	-4
O/C=c1\ccc2cccc3nc(C(F)(F)F)nc1c23	-13	12	33	1	50*
O=C(Nc1ccn(Cc2ccc(Cl)cc2)n1)c1ccc2c(c1)OCO2	40*	-5	-1	-1	-8
CCN(C(=O)CSc1nnc(-c2ccccc2OC)n1N)c1c(N)n(Cc2ccccc2)c(=O)[nH]c1=O	-3	-3	-2	0	8
COc1cc(N)ccc1Nc1c2ccccc2nc2ccccc12	-62	·	87*	6	-14
O=C(Nc1ccccc1F)c1csc(COCCO)n1	-3	·	-2	-3	1
Cc1nc(N)nc(N)c1/C=C/C(C)(C)c1ccc(Cl)cc1	5	6	81*	6	0
N#Cc1c(SCC(=O)Nc2nc3ccccc3s2)sc2c(O)cc(=O)[nH]c12	30	61*	64*	12	91*
SMILES	SUMO1 PPI mod	Scp1 inh	LMPTP inh	STEP inh	DNMT1 block
Cc1ccc(-c2nn(-c3ccccc3)cc2C2CC(c3cccs3)=NN2C(=O)CCCC(=O)O)cc1 (stereo unspecified)	-11	89*	1	29	-8
O=C(Nc1cccc(NC(=O)c2ccc(-c3ccc(Br)cc3)o2)c1)c1ccco1	44*	-9	5	1	-14
O=C(Nc1ccc2oc(=O)ccc2c1)c1ccc(-c2cccc([N+](=O)[O-])c2)o1	75*	32	54*	28	22
O=C(O)C1Nc2ccc(Br)cc2C2C=CCC12 (stereo unspecified)	94*	69*	84*	94*	93*
O=C(NN1C(=O)/C(=C/C=C/c2ccccc2)SC1=S)c1ccncc1	53*	-1	4	0	1
CC(C)(C)c1ccc(S(=O)(=O)NC(=O)C2(C)CCN2C(=O)Cc2cccs2)cc1 (stereo unspecified)	3	·	-1	1	-1
NS(=O)(=O)c1cc(C(=O)NC2CCSc3ccccc32)ccc1Cl (stereo unspecified)	121*	94*	71*	100*	84*
CCN1/C(=C/c2ccc3cc(C)ccc3[n+]2CC)Sc2cc(C)ccc21	-75	34	50*	4	9
COc1ccccc1Nc1ccc2c(O)cc(S(=O)(=O)O)cc2c1	92*	82*	85*	97*	95*
COc1cccc(CNc2nc3cc(-c4ccc(OC)cc4C)sc3c(=O)n2C)c1	-10	·	6	0	-20
O=C(Nc1cc2c3c(c1)CC(=O)N3CCC2)c1ccc(Br)o1	6	-6	0	2	-5
CCCc1n(CC(O)COCc2ccccc2)c2ccccc2[n+]1C (stereo unspecified)	-1	21	1	-3	3
Cc1ccc(-c2cc(C(=O)N3CCOCC3)c3ccccc3n2)o1	-7	-7	0	-3	1
CCOC(=O)/C=c1\s/c(=C\c2c(OC)ccc3ccccc23)c(=O)n1CC(=O)NCC1CCCO1 (stereo unspecified)	-7	-4	2	0	-6
Cc1cn(CC(=O)NCc2ccccc2)c(=O)[nH]c1=O	4	4	-1	-2	3
Cc1cccc(/C=N/NC(=O)Cc2ccc(Cl)cc2)c1O	8	-6	2	2	2
Cc1c(/C=N\NC(=O)c2cccc(F)c2)cnn1C	0	-8	-2	2	4
COc1cccc(/C=C2\SC(=S)N(CCCC(=O)Nc3cccc(C(=O)O)c3)C2=O)c1	-20	·	-1	1	1
CCn1c(=NC(=O)c2ccc(N3C(=O)CCC3=O)cc2)sc2c(OC)ccc(OC)c21	-30	58*	4	4	2
CC1CC(=O)c2c(cc3c(-c4c(O)cc(O)c5c(O)c6c(cc45)OC(C)CC6=O)c(O)cc(O)c3c2O)O1 (stereo unspecified)	64*	15	49	6	81*
COC(=O)c1cc(C(=O)OC)n(Cc2ccc(Cl)cc2Cl)n1	4	-6	0	1	5
COc1ccc(-c2c(C#Cc3ccsc3)c3cc(Br)ccc3n2C)cc1	-1	-11	2	-3	2
CCOC(=O)Cc1cc(=O)n(-c2nc3ccccc3s2)[nH]1	38*	-5	0	2	7
O=C1c2nc3ccccn3c2C(=O)N1Cc1ccccc1	39*	-3	1	2	-11
CN(C)c1ncc(C2=C(Cl)C(=O)C(N3CCCC3)=C(Cl)C2=O)s1	35	18	14	7	69*
